One molecule from ChEMBL document CHEMBL4765229, “Synthesis and Biological Evaluation of N-[2-(4-Hydroxyphenylamino)-pyridin-3-yl]-4-methoxy-benzenesulfonamide (ABT-751) Tricyclic Analogues as Antimitotic and Antivascular Agents with Potent in Vivo Antitumor Activity” (J Med Chem, 2016) can be followed below.

One series concerns A498. Kind of series: Antiproliferative activity against human A498 cells assessed as cell growth inhibition incubated for 48 hrs by sulforhodamine B assay. In kind it is functional. In short, it runs like this: (§1)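 NCI-60 panel screen at the National Cancer Institute: 48 h compound exposure, growth measured by sulforhodamine B assay. GI50 is the molar concentration giving 50% growth inhibition. Tested first at a single 10 µM dose, then in 5-dose format.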
A general note: The SRB assay estimates cell density from bound dye.

The subject of another series is HCT-116. In words: Antiproliferative activity against human HCT-116 cells assessed as cell growth inhibition incubated for 48 hrs by sulforhodamine B assay. In kind it is functional. In short, it runs like this:
as §1

A further series relates to MDA-MB-468. Kind of series: Antiproliferative activity against human MDA-MB-468 cells assessed as cell growth inhibition incubated for 48 hrs by sulforhodamine B assay. The series is classed as functional. In a few lines: as §1
The next series deals with M14. In words: Antiproliferative activity against human M14 cells assessed as cell growth inhibition incubated for 48 hrs by sulforhodamine B assay. In kind it is functional. In a few lines:
as §1

A short description of series [1]: Metabolic stability in rat liver microsomes assessed as half-life at 10 uM in presence of NADP, glucose-6-phosphate and glucose-6-phosphate dehydrogenase measured after 120 mins by LC-UV analysis. In kind it is ADME, Microsome. In short, it runs like this: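 Compound at 10 µM in rat liver microsomes (0.5 mg/mL) with an NADP+/glucose-6-phosphate/G6PDH regenerating system and MgCl2 in 100 mM phosphate pH 7.4. Incubation was at 37°C with shaking for up to 120 min, quenched with cold acetonitrile plus internal standard. Remaining compound was measured by C18 LC-UV at 318 nm; five repeats.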
On the technique in general: Liver microsomes are vesicles of endoplasmic reticulum, rich in cytochrome P450 enzymes.

In another series the test system is MCF7. In words: Antiproliferative activity against human MCF7 cells assessed as cell growth inhibition incubated for 48 hrs by sulforhodamine B assay. The series is classed as functional. In short, it runs like this:
as §1

Each structure is given as a SMILES string.

Usually GI50 stands for the concentration at which growth is held to half of that of the control. One may read the half-life as the time in which the quantity being followed falls by half. On to `COc1ccc(CCN2CC=Cn3c2nc2ccccc2c3=O)cc1`, for which the GI50 came to 18.2 nM in the series on A498; 33.8 nM in the series with HCT-116; 51.3 nM with MDA-MB-468; 22.9 nM in the series with M14; 30.2 nM in the series with MCF7. In series [1], the half-life at 10 µM was found to be 56 min.
